Source: PubChem (Broad Institute)
This is a sample that favours compounds with a hit; in the whole collection about 5.9% have one here.
T cruzi growth – blocks T. cruzi growth in NIH3T3 culture. inhibition, % at 8.34 µM. T. cruzi beta-gal in NIH3T3, GalScreen luminescence, 90 h. actives 5.9% (n = 77,000);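 active = mean inhibition above about 93%, with at least 55% of replicates each passing it, limit read from the data, passing the limit was not always enough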
GASC1 inh – inhibitors of human demethylase GASC-1 KDM4C | Q9H3R0 | GST-KDM4C 2-372, H3K9me3 peptide, LANCE TR-FRET | inhibition, % at 12.5 µM | actives 0.15% (n = 96,000) | AID 720574;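 active = mean replicate inhibition above about 25%, with at least 55% of replicates also reaching it, limit read from the data, passing the limit was not always enough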
Target sequence (Q9H3R0 2-372 limits assumed): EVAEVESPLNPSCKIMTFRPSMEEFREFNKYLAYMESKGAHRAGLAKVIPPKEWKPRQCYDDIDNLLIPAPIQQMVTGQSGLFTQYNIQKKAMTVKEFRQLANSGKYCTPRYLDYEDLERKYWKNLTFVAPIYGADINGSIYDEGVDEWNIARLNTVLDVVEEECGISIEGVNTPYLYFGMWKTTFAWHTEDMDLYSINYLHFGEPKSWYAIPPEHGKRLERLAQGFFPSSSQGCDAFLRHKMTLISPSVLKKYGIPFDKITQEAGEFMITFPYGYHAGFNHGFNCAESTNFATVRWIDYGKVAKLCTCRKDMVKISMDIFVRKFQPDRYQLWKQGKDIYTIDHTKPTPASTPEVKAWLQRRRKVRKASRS
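Material: GST-tagged GASC-1 (JMJD2C) catalytic fragment, aa 2-372 / Quantity: enzyme final amount 10 nM / Medium: HEPES buffer, pH 7.5, plus ascorbate / Doses: one test concentration per compound / Incubation: 30 min reaction, 60 min detection, RT / Measured by: LANCE TR-FRET / Read-out: inhibition from TR-FRET ratio decrease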
IDH1 R132H inh – IDH1 R132H (human) inhibition; IDH1 R132H reductase, diaphorase/resazurin fluorescence, 60 min; actives 0.18% (n = 70,000); inhibition, % at 10 µM; in the data active = inhibition above about 34%
Pf Dd2 growth – P. falciparum Dd2 growth inhibition | SYBR Green, 72 h; stronger effect = lower value | activity change, % at 10 µM | actives 2.3% (n = 94,000) | AID 1159554; in the data active = activity change below about -80%
Hits are given with their value; i = inactive; nt = no result given; ! = repeats disagree.

SMILES	T cruzi growth	GASC1 inh	IDH1 R132H inh	Pf Dd2 growth
CC(C)C(=O)Nc1ccc2c(c1)C(=O)N(C)[C@@H]1CC[C@@H](CC(=O)NCc3ccccc3F)O[C@@H]1CO2	i	i	nt	i
C[C@H](CO)N1C[C@H](C)[C@@H](CN(C)S(C)(=O)=O)Oc2cc(-c3cccc(F)c3)ccc2S1(=O)=O	i	i	i	i
Cc1ccccc1-c1ccc([C@H]2[C@@H](CO)N3CCCCN(C(=O)Nc4ccccc4)C[C@H]23)cc1	i	i	nt	i
COc1ccc2c3c(n(C)c2c1)[C@H](CO)NCC31CCN(Cc2ccc(Cl)cc2)CC1	nt	i	nt	-91
COc1cccc(NC(=O)N(C)C[C@@H]2Oc3cc(C#Cc4ccccc4)ccc3S(=O)(=O)N([C@@H](C)CO)C[C@H]2C)c1	125	i	nt	i
C[C@H](CO)N1C[C@H](C)[C@@H](CN(C)Cc2ccccc2)Oc2ncc(C#CCc3ccccc3)cc2C1=O	nt	i	nt	i
C[C@@H]1CCCCO[C@@H](CN(C)C(=O)Nc2ccc(F)cc2)[C@H](C)CN([C@H](C)CO)C(=O)c2cc(NC(=O)Nc3ccccc3)ccc2O1	112	i	nt	i
CCCC(=O)Nc1ccc2c(c1)C(=O)N(C)C[C@@H](OC)[C@@H](C)CN(Cc1ccc(-c3ccccn3)cc1)[C@@H](C)CO2	nt	i	i	i
C[C@H]1CCCCO[C@@H](CN(C)Cc2ccccc2)[C@@H](C)CN([C@@H](C)CO)C(=O)c2cc(NC(=O)Nc3ccc(C(F)(F)F)cc3)ccc2O1	i	i	i	-86
C[C@@H]1CN([C@@H](C)CO)C(=O)c2c(c3ccccc3n2C)-c2ccccc2CO[C@@H]1CN(C)S(=O)(=O)c1ccc(C(F)(F)F)cc1	nt	i	nt	-89.0
C[C@H]1CN([C@@H](C)CO)C(=O)c2c(c3ccccc3n2C)-c2ccccc2CO[C@@H]1CN(C)Cc1cccc(C(F)(F)F)c1	nt	i	nt	-82
COc1ccc(CN2CC3(CN(C(=O)Cc4ccccc4)C3)c3c([nH]c4cc(OC)ccc34)[C@@H]2CO)cc1	nt	i	nt	-86
O=C(NCC[C@@H]1CC[C@H](NS(=O)(=O)c2cccc(F)c2)[C@H](CO)O1)C1CCCC1	nt	36	48	i
CCCN(C)C[C@H]1Oc2cc(C#Cc3cccnc3)ccc2S(=O)(=O)N([C@H](C)CO)C[C@H]1C	i	i	i	-89
CSc1ccccc1-n1nnnc1SCC(=O)Nc1ccccc1Cl	nt	nt	i	nt
C[C@@H]1CCCCO[C@@H](CN(C)C(=O)Nc2cccc3ccccc23)[C@@H](C)CN([C@H](C)CO)C(=O)c2cc(NS(=O)(=O)c3ccc(F)cc3)ccc2O1	i	i	i	i
COc1ccc2c3c([nH]c2c1)[C@@H](CO)N(C(=O)Nc1ccc(F)cc1)CC31CCN(S(=O)(=O)c2ccc(C)cc2)CC1	nt	i	nt	i
COc1ccc(S(=O)(=O)N2CC3(CN(Cc4ccncc4)[C@H](CO)c4[nH]c5cc(OC)ccc5c43)C2)cc1	nt	i	nt	i
CO[C@H]1CN(C)C(=O)c2ccc(NC(=O)C3CCC3)cc2OC[C@@H](C)N(C(=O)CN(C)C)C[C@H]1C	i	i	nt	i
CN1C(=O)c2cc(NC(=O)c3ccc(F)c(F)c3)ccc2OC[C@H]2O[C@H](CC(=O)N[C@@H]3CCN(Cc4ccccc4)C3)CC[C@@H]21	i	i	nt	nt
COc1cccc(-c2ccc3c(c2)O[C@H](CN(C)Cc2cncnc2)[C@@H](C)CN([C@@H](C)CO)S3(=O)=O)c1	i	i	i	i
Cc1ccc(S(=O)(=O)N(C)C[C@H]2OCCCC[C@H](C)Oc3ccc(NC(=O)Nc4ccc5c(c4)OCO5)cc3C(=O)N([C@@H](C)CO)C[C@H]2C)cc1	i	i	i	-82.0
C[C@@H]1CN([C@H](C)CO)C(=O)c2cc(NC(=O)c3ccncc3)ccc2O[C@@H](C)CCCCO[C@H]1CN(C)Cc1ccc(Cl)c(Cl)c1	nt	i	i	-86.2
C[C@@H]1CN([C@@H](C)CO)C(=O)c2cc(Br)cnc2O[C@H]1CN(C)C(=O)CCN1CCCCC1	nt	i	nt	i
CCCNC(=O)c1cc2c(c(-c3cccc(-c4cc5ccccc5o4)c3)n1)[C@H](CCO)N(C(=O)NC(C)C)C2	nt	i	nt	-92.9
SMILES	T cruzi growth	GASC1 inh	IDH1 R132H inh	Pf Dd2 growth
C[C@H]1CN([C@@H](C)CO)C(=O)c2cccc(NS(C)(=O)=O)c2O[C@@H]1CN(C)C(=O)Nc1ccc(C(F)(F)F)cc1	nt	i	i	i
COc1ccc2c3c([nH]c2c1)[C@@H](CO)N(Cc1ccccc1F)CC31CN(C(=O)C2CCC2)C1	nt	i	nt	-92
C[C@H](CO)N1C[C@H](C)[C@@H](CN(C)C(=O)CCCN(C)C)OCCCC[C@H](C)Oc2ccc(NC(=O)Nc3cccc4ccccc34)cc2C1=O	i	i	i	i
O=C(NCC[C@H]1CC[C@H](NC(=O)c2cccnc2)[C@H](CO)O1)Nc1ccc(F)cc1	i	65	94	i
COc1ccc(OC)c(NC(=O)c2c(NC(=O)CN3CCCC(C)C3)sc3c2CCC3)c1 (configuration not stated)	nt	nt	i	nt
COc1ccc(NC(=O)Nc2ccc3c(c2)C(=O)N([C@@H](C)CO)C[C@H](C)[C@H](CN(C)C(=O)Nc2ccc4c(c2)OCO4)OCCCC[C@@H](C)O3)cc1	i	i	nt	-82
C[C@@H]1CN([C@H](C)CO)C(=O)Cc2cc(NC(=O)Nc3ccc(C(F)(F)F)cc3)ccc2O[C@H]1CN(C)C(=O)Nc1cccc2ccccc12	i	i	i	-85
COc1ccccc1C#Cc1ccc2c(c1)O[C@@H](CN(C)Cc1cccnc1)[C@H](C)CN([C@@H](C)CO)S2(=O)=O	nt	i	nt	-83.4
CS(=O)(=O)N(CC(=O)Nc1cc(Cl)cc(Cl)c1)c1cccc([N+](=O)[O-])c1	nt	nt	i	nt
O=C(C1CCCC1)N1CC[C@@H]2[C@H](CO)Nc3ccc(C4=CCCCC4)cc3[C@@H]21	nt	i	nt	-83.4
COc1ccc(S(=O)(=O)N(C)C[C@@H]2Oc3cc(C#CC4CCCCC4)ccc3S(=O)(=O)N([C@H](C)CO)C[C@@H]2C)cc1	i	i	nt	i
Cc1sc(NC(=O)C2CC(Cl)=CCC2C(=O)O)c(C#N)c1C (configuration not stated)	nt	nt	i	nt
COc1ccccc1C#Cc1ccc([C@@H]2[C@@H](C#N)N(C(=O)C3CCCCC3)[C@H]2CO)cc1	i	nt	nt	-90.6
C[C@H](CO)N1C[C@H](C)[C@@H](CN(C)Cc2cncnc2)Oc2ncc(/C=C/c3ccccc3)cc2C1=O	i	51.8	79.1	i
C[C@@H]1CCCCO[C@H](CN(C)Cc2ccc(C(=O)Nc3ccccc3N)cc2)[C@@H](C)CN([C@H](C)CO)C(=O)c2cc(NS(=O)(=O)c3cccs3)ccc2O1	i	i	i	-87.2
C[C@@H]1CCCCO[C@H](CN(C)C(=O)Nc2cccc3ccccc23)[C@@H](C)CN([C@H](C)CO)C(=O)c2cc(NS(=O)(=O)c3ccc(Cl)cc3)ccc2O1	i	i	i	i
